Measured values taken from ChEMBL document CHEMBL4396903, “Chain-Shortened Myostatin Inhibitory Peptides Improve Grip Strength in Mice” (ACS Med Chem Lett, 2019).
Activity calls are given as the source filed them. The calls are words filed in the database; no cut-off is given here. Square brackets hold non-standard residues; d marks the D form. Peptide text beside a SMILES is read from it. * marks the point of attachment. Acetyl(2-naphthyloxy) = O=C(COc1ccc2ccccc2c1)*; Chg = N[C@H](C(=O)O)C1CCCCC1

Tests used:
[1] = molecular target: Growth/differentiation factor 8 (Homo sapiens) (UniProt O14793); assay: Inhibition of myostatin (unknown origin) expressed in HEK293 cells at 0.3 uM incubated for 4 hrs by dual luciferase reporter gene assay; format: cell-based
Chain of Growth/differentiation factor 8 (Homo sapiens) (O14793 267-375 limits assumed): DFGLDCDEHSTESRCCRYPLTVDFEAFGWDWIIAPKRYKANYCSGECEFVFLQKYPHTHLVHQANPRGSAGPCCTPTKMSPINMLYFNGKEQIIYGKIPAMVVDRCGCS
Outline: (§1)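 Luciferase reporter assay of myostatin inhibition in HEK293 cells. Peptides were prepared as 3 mM DMSO stocks, then tested at a single final concentration (10, 3 or 0.3 μM). Results are given as mean ± SD (n = 3).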

[2] = molecular target: Growth/differentiation factor 8 (Homo sapiens) (UniProt O14793); assay: Inhibition of myostatin (unknown origin) expressed in HEK293 cells at 10 uM incubated for 4 hrs by dual luciferase reporter gene assay; format: cell-based; outline: as §1
[3] = test system: Mus musculus; assay: In vivo induction of muscular hypertrophy in im dosed mdx mouse assessed as increase in gastrocnemius muscle fiber size administered on 0 and 14 day and measured on day 42 by hematoxylin and eosin staining based assay; format: functional, organism-based
Outline: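 Male mdx mice aged 5 weeks received intramuscular injections, with saline-injected controls. Gastrocnemius fiber size was assessed histologically by hematoxylin and eosin staining.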

[4] = test system: Mus musculus; assay: In vivo induction of muscular hypertrophy in im dosed C57BL/6 mouse assessed as increase in gastrocnemius muscle fiber size administered on 0 and 14 day and measured on day 42 by hematoxylin and eosin staining based assay; format: functional, organism-based
[5] = test system: Mus musculus; assay: In vivo induction of muscular hypertrophy in mdx mouse assessed as increase in muscle function at 30 nmol, im administered on 0 and 14 day and measured on day 42 by grip strength meter method relative to control; format: functional
[6] = test system: Mus musculus; assay: In vivo induction of muscular hypertrophy in mdx mouse assessed as hind limb strength at 30 nmol, im administered on 0 and 14 day and measured on day 42 by grip strength meter method (reference value: 4.41 +/- 0.31 Kg); format: functional
[7] = test system: Mus musculus; assay: In vivo induction of muscular hypertrophy in mdx mouse assessed as increase in weight of TA muscles at 30 nmol, im administered on 0 and 14 day and measured on day 42 by relative to control; format: functional

| inhibition [1] | inhibition [2] | Molecule | further results |
| --- | --- | --- | --- |
| Active | – | CC[C@H](C)[C@H](NC(=O)[C@H](CCC(N)=O)NC(=O)[C@@H](NC(=O)[C@H](CCCCN)NC(=O)[C@@H](NC(=O)[C@H](Cc1c[nH]c2ccccc12)NC(=O)[C@H](CCCNC(=N)N)NC(=O)[C@@H](NC(=O)[C@H](Cc1ccc(O)cc1)NC(=O)[C@@H](N)Cc1c[nH]c2ccccc12)[C@@H](C)CC)[C@@H](C)CC)C1CCCCC1)C(=O)N[C@@H](Cc1c[nH]c2ccccc12)C(=O)N[C@@H](CO)C(=O)N[C@@H](CCCCN)C(=O)N[C@H](C(=O)N[C@@H](CCCNC(=N)N)C(=O)N[C@@H](CC(C)C)C(N)=O)C1CCCCC1 | – |
| Active | – | CC[C@H](C)[C@H](NC(=O)[C@H](CCC(N)=O)NC(=O)[C@@H](NC(=O)[C@H](CCCCN)NC(=O)[C@@H](NC(=O)[C@H](Cc1c[nH]c2ccccc12)NC(=O)[C@H](CCCNC(=N)N)NC(=O)[C@@H](NC(=O)[C@H](Cc1ccc(O)cc1)NC(=O)[C@@H](N)Cc1c[nH]c2ccccc12)[C@@H](C)CC)[C@@H](C)CC)[C@@H](C)CC)C(=O)N[C@@H](Cc1c[nH]c2ccccc12)C(=O)N[C@@H](CO)C(=O)N[C@@H](CCCCN)C(=O)N[C@H](C(=O)N[C@@H](CCCNC(=N)N)C(=O)N[C@@H](CC(C)C)C(N)=O)C1CCCCC1 (H-WYIRWIKIQIWSK[Chg]RL-NH2) | – |
| – | Active | H-SRIEWIKIQIWSKLRL-NH2 | – |
| Active | – | H-WYIRWIKIQIWSKLRL-NH2 | Activity [3]: Active; Activity [4]: Active |
| – | inactive | H-SRIEAIKIQILSKLRL-NH2 | – |
| – | Active | H-SRIEWIKIQIISKLRL-NH2 | – |
| – | – | CC[C@H](C)[C@H](NC(=O)[C@H](CCCNC(=N)N)NC(=O)[C@H](CO)NC(=O)[C@H](Cc1ccc(O)cc1)NC(=O)[C@H](CCCNC(=N)N)NC(=O)[C@@H](NC(=O)[C@H](CC(N)=O)NC(=O)[C@H](CCC(N)=O)NC(=O)[C@H](CCCNC(=N)N)NC(=O)COc1ccc2ccccc2c1)[C@@H](C)O)C(=O)N[C@@H](CCC(=O)O)C(=O)N[C@@H](Cc1c[nH]c2ccccc12)C(=O)N[C@H](C(=O)N[C@@H](CCCCN)C(=O)N[C@H](C(=O)N[C@@H](CCC(N)=O)C(=O)N[C@H](C(=O)N[C@H](C(=O)N[C@@H](CO)C(=O)N[C@@H](CCCCN)C(=O)N[C@@H](CC(C)C)C(=O)N[C@@H](CCCNC(=N)N)C(=O)N[C@@H](CC(C)C)C(N)=O)[C@@H](C)CC)[C@@H](C)CC)[C@@H](C)CC)[C@@H](C)CC ({Acetyl(2-naphthyloxy)}-RQNTRYSRIEWIKIQIISKLRL-NH2) | Activity [4]: Active |
| Active | – | H-WYFRWIKIQIWSKLRL-NH2 | – |
| – | Active | H-WYIEAIKIQILSKLRL-NH2 | – |
| Active | – | H-WYIRWIKIQFWSKLRL-NH2 | – |
| – | – | CC[C@H](C)[C@H](NC(=O)[C@H](CCC(N)=O)NC(=O)[C@@H](NC(=O)[C@H](CCCCN)NC(=O)[C@@H](NC(=O)[C@@H](Cc1c[nH]c2ccccc12)NC(=O)[C@H](CCCNC(=N)N)NC(=O)[C@@H](NC(=O)[C@H](Cc1ccc(O)cc1)NC(=O)[C@@H](N)Cc1c[nH]c2ccccc12)[C@@H](C)CC)[C@@H](C)CC)C1CCCCC1)C(=O)N[C@@H](Cc1c[nH]c2ccccc12)C(=O)N[C@@H](CO)C(=O)N[C@@H](CCCCN)C(=O)N[C@H](C(=O)N[C@@H](CCCNC(=N)N)C(=O)N[C@@H](CC(C)C)C(N)=O)C1CCCCC1 | Activity [5]: 130%; Activity [6]: 5.92 kg/kg; Activity [7]: 114% |
| Active | – | CC[C@H](C)[C@H](NC(=O)[C@H](CCC(N)=O)NC(=O)[C@@H](NC(=O)[C@H](CCCCN)NC(=O)[C@@H](NC(=O)[C@H](Cc1c[nH]c2ccccc12)NC(=O)[C@H](CCCNC(=N)N)NC(=O)[C@@H](NC(=O)[C@H](Cc1ccc(O)cc1)NC(=O)[C@@H](N)Cc1c[nH]c2ccccc12)[C@@H](C)CC)[C@@H](C)CC)C1CCCCC1)C(=O)N[C@@H](Cc1c[nH]c2ccccc12)C(=O)N[C@@H](CO)C(=O)N[C@@H](CCCCN)C(=O)N[C@@H](CC(C)C)C(=O)N[C@@H](CCCNC(=N)N)C(=O)N[C@@H](CC(C)C)C(N)=O (H-WYIRWIK[Chg]QIWSKLRL-NH2) | – |
